Measurements from ChEMBL document CHEMBL6087445, “Discovery of Non-Covalent Inhibitors for SARS-CoV-2 PLpro: Integrating Virtual Screening, Synthesis, and Experimental Validation” (ACS Med Chem Lett, 2024).

Assays:
[1] = system: Severe acute respiratory syndrome coronavirus 2; experiment: Inhibition of recombinant SARS-CoV-2 PLpro extracted from Escherichia coli BL21 (DE3) cells in presence of 0.01% triton by microplate reader analysis
[2] = system: Severe acute respiratory syndrome coronavirus 2; experiment: Inhibition of recombinant SARS-CoV-2 PLpro extracted from Escherichia coli BL21 (DE3) cells in absence of 0.01% triton by microplate reader analysis
[3] = system: Severe acute respiratory syndrome coronavirus 2; experiment: Binding affinity to recombinant SARS-CoV-2 PLpro extracted from Escherichia coli BL21 (DE3) cells assessed as change in melting temperature at 1000 uM by DSF analysis
[4] = Microsomal stability in rat liver microsomes assessed as parent compound remaining measured after 30 mins by LC-MS/MS analysis; format: ADME, Microsome; conditions: read-out: Stability
[5] = Selectivity ratio of CC50 for cytotoxicity against human HepG2 cells to CC50 for African green monkey Vero cells; format: toxicity, cell-based; conditions: HepG2 cells and Vero cells
[6] = Microsomal stability in human liver microsomes assessed as parent compound remaining measured after 30 mins by LC-MS/MS analysis; format: ADME, Microsome; conditions: read-out: Stability
[7] = Microsomal stability in mouse liver microsomes assessed as parent compound remaining measured after 30 mins by LC-MS/MS analysis; format: ADME, Microsome; conditions: read-out: Stability
[8] = system: Severe acute respiratory syndrome coronavirus 2; experiment: Inhibition of recombinant SARS-CoV-2 PLpro extracted from Escherichia coli BL21 (DE3) cells in absence of CHAPS detergent by microplate reader analysis
Outline: (§1)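 SARS-CoV-2 PLpro enzymatic inhibition run with and without 1 mM CHAPS detergent; GRL0617 served as positive control.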

[9] = system: Severe acute respiratory syndrome coronavirus 2; experiment: Inhibition of recombinant SARS-CoV-2 PLpro extracted from Escherichia coli BL21 (DE3) cells in presence of CHAPS detergent by microplate reader analysis; outline: as §1

SMILES	inhibition [1]	inhibition [2]	ΔTm [3]	remaining at 0.5 h [4]	selectivity ratio [5]	remaining at 0.5 h [6]	remaining at 0.5 h [7]	inhibition [8]	inhibition [9]
Cn1ccc(-c2ccc3nccc(N[C@@H]4CCNC4)c3n2)cc1=O	Active; Compound Is Not An Aggregator	Active; Compound Is Not An Aggregator	> 1 °C	94.3%	2	98%	> 99%	–	–
CN1CCC(Nc2ccnc3ccc(-c4ccc(C(=O)NCCO)nc4)nc23)CC1	–	–	> 1 °C	94.2%	–	95.5%	97.3%	–	–
CNC(=O)c1ccc(-c2ccc3nccc(NC4CCNCC4)c3n2)cn1	–	–	> 1 °C	97.4%	–	94.4%	93.4%	–	–
CS(=O)(=O)c1cccc(-c2ccc3nccc(N4CCNCC4)c3n2)c1	–	–	> 1 °C	–	–	55.1%	–	–	–
COc1ccc(-c2ccc3nccc(N[C@@H]4CCNC4)c3n2)cn1	–	–	> 1 °C	–	2	54.6%	–	Active; Compound Is Not An Aggregator	Active; Compound Is Not An Aggregator
